# Assays:
# Type in all cases: functional
# [1] = test system: OVCAR-5; assay: Antitumor activity against OVCAR5 cells; details: Homo sapiens
# [2] = test system: SN12C; assay: Antitumor activity against SN12C cells; details: Homo sapiens; for TGI: read-out: Log TGI (converted)
# How it was run: (§1)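 Tested in the NCI 60-human-tumour-cell-line panel at five concentrations, in 10-fold dilutions from 10^-4 to 10^-8 M. Three parameters were taken from the dose-response data, each as log10 of the molar concentration: GI50 (50% net growth inhibition), TGI (total growth inhibition) and LC50 (50% net cell death).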
# [3] = test system: MDA-MB-231; assay: Antitumor activity against MDA-MB-231 cells; details: Homo sapiens; for TGI: read-out: Log TGI (converted)
# [4] = test system: SF-539; assay: Antitumor activity against SF539 cells; details: Homo sapiens; for TGI: read-out: Log TGI (converted)
# [5] = test system: OVCAR-4; assay: Antitumor activity against OVCAR4 cells; details: Homo sapiens; for TGI: read-out: Log TGI (converted)
# [6] = test system: Pseudomonas aeruginosa; assay: Antibacterial activity against Pseudomonas aeruginosa MTCC 424 after 18 hrs; details: MTCC 424, 18 h
# How it was run: (§2)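 Disc diffusion (Kirby–Bauer) on Mueller-Hinton agar inoculated with fresh bacteria at 1-5 × 10^4 cfu mL-1. Compounds were dissolved in DMF at a range of concentrations, and discs were placed in triplicate. Plates were incubated at 30 °C for 18 h. MIC was taken as the lowest concentration giving no visible bacterial growth on the plate.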
# [7] = test system: Vibrio; assay: Antibacterial activity against Vibrio species after 18 hrs; how it was run: as §2
# [8] = test system: SK-MEL-2; assay: Antitumor activity against SK-MEL-2 cells; details: Homo sapiens
# [9] = test system: COLO 205; assay: Antitumor activity against COLO205 cells; details: Homo sapiens; for TGI: read-out: Log TGI (converted)
# [10] = test system: UACC-62; assay: Antitumor activity against UACC62 cells; details: Homo sapiens; for TGI: read-out: Log TGI (converted); how it was run: as §1
# [11] = test system: 786-0; assay: Antitumor activity against 786-0 cells; details: Homo sapiens; for TGI: read-out: Log TGI (converted)
# [12] = test system: NCI-H23; assay: Antitumor activity against NCI-H23 cells; details: Homo sapiens
# [13] = test system: SF-268; assay: Antitumor activity against SF268 cells; details: Homo sapiens; for TGI: read-out: Log TGI (converted)
# [14] = test system: A498; assay: Antitumor activity against A498 cells; details: Homo sapiens; for TGI: read-out: Log TGI (converted)
# [15] = test system: OVCAR-8; assay: Antitumor activity against OVCAR8 cells; details: Homo sapiens; for CC50: read-out: Log LC50 (the source's name) (converted); for TGI: read-out: Log TGI (converted)
# [16] = test system: HCT-116; assay: Antitumor activity against HCT116 cells; details: Homo sapiens; for TGI: read-out: Log TGI (converted)
# [17] = test system: ACHN; assay: Antitumor activity against ACHN cells; details: Homo sapiens; for TGI: read-out: Log TGI (converted)
# [18] = Antitumor activity against MALME 3M cells; details: Homo sapiens; for CC50: read-out: Log LC50 (the source's name) (converted); for TGI: read-out: Log TGI (converted)
# [19] = test system: PC-3; assay: Antitumor activity against PC3 cells; details: Homo sapiens; for TGI: read-out: Log TGI (converted)
# [20] = test system: NCI/ADR-RES; assay: Antitumor activity against NCI/ADR-RES cells; details: Homo sapiens
# [21] = test system: UO-31; assay: Antitumor activity against UO31 cells; details: Homo sapiens; how it was run: as §1
# [22] = test system: RPMI-8226; assay: Antitumor activity against RPMI-8226 cells; details: Homo sapiens
# [23] = test system: IGROV-1; assay: Antitumor activity against IGROV1 cells; details: Homo sapiens
# [24] = test system: NCI-H522; assay: Antitumor activity against NCI-H522 cells; details: Homo sapiens
# [25] = read-out: Log LC50 (the source's name) (converted)
smiles,measurement,setting,value
O=C(NNS(=O)(=O)c1ccc(F)cc1)c1cccnc1Nc1ccc(Cl)cc1Cl,GI50,[1],52.5 µM
same,CC50,[1]; [25],> 100 µM
same,TGI,[1]; read-out: Log TGI (converted),> 100 µM
same,GI50,[2],17.8 µM
same,LC50,[2],57.5 µM
same,TGI,[2],31.6 µM
same,GI50,[3],28.8 µM
same,LC50,[3],> 100 µM
same,TGI,[3],> 100 µM
same,GI50,[4],26.3 µM
same,LC50,[4],> 100 µM
same,TGI,[4],74.1 µM
same,GI50,[5],38 µM
same,"LC50 (lethal concentration, 50%)",[5],> 100 µM
same,TGI,[5],> 100 µM
same,MIC,[6],> 25 mg/L
same,MIC,[7],20 mg/L
same,GI50,[8],42.7 µM
same,LC50,[8],> 100 µM
same,TGI,[8]; read-out: Log TGI (converted),> 100 µM
same,GI50,[9],16.2 µM
same,LC50,[9],> 100 µM
same,TGI,[9],51.3 µM
same,GI50,[10],45.7 µM
same,LC50,[10],> 100 µM
same,TGI,[10],> 100 µM
same,GI50,[11],22.9 µM
same,"LC50 (lethal concentration, 50%)",[11],> 100 µM
same,TGI,[11],53.7 µM
same,GI50,[12],36.3 µM
same,LC50,[12],> 100 µM
same,TGI,[12]; read-out: Log TGI (converted),> 100 µM
same,GI50,[13],45.7 µM
same,LC50,[13],> 100 µM
same,TGI,[13],> 100 µM
same,GI50,[14],17.4 µM
same,LC50,[14],77.6 µM
same,TGI,[14],36.3 µM
same,GI50,[15],26.9 µM
same,CC50,[15],> 100 µM
same,TGI,[15],> 100 µM
same,GI50,[16],30.2 µM
same,LC50,[16],> 100 µM
same,TGI,[16],> 100 µM
same,GI50,[17],45.7 µM
same,LC50,[17],> 100 µM
same,TGI,[17],> 100 µM
same,GI50,[18],34.7 µM
same,CC50,[18],> 100 µM
same,TGI,[18],> 100 µM
same,GI50,[19],14.8 µM
same,LC50,[19],69.2 µM
same,TGI,[19],32.4 µM
same,GI50,[20],39.8 µM
same,LC50,[20],> 100 µM
same,TGI,[20]; read-out: Log TGI (converted),> 100 µM
CC(=O)Nc1ccc(S(=O)(=O)NNC(=O)c2cccnc2Nc2ccc(Cl)cc2)cc1,GI50,[2],58.9 µM
same,LC50,[2],> 100 µM
same,TGI,[2],> 100 µM
same,GI50,[3],41.7 µM
same,LC50,[3],> 100 µM
same,TGI,[3],> 100 µM
same,GI50,[4],15.5 µM
same,LC50,[4],> 100 µM
same,TGI,[4],75.9 µM
same,GI50,[5],44.7 µM
same,"LC50 (lethal concentration, 50%)",[5],> 100 µM
same,TGI,[5],> 100 µM
same,GI50,[21],91.2 µM
same,LC50 (50% net cell death),[21],> 100 µM
same,TGI,[21]; read-out: Log TGI (converted),> 100 µM
same,MIC,[6],> 25 mg/L
same,MIC,[7],18 mg/L
same,GI50,[9],10.2 µM
same,LC50,[9],> 100 µM
same,TGI,[9],57.5 µM
same,GI50,[10],8.91 µM
same,LC50,[10],> 100 µM
same,TGI,[10],> 100 µM
same,GI50,[11],47.9 µM
same,"LC50 (lethal concentration, 50%)",[11],> 100 µM
same,TGI,[11],> 100 µM
same,GI50,[13],21.9 µM
same,LC50,[13],> 100 µM
same,TGI,[13],> 100 µM
same,GI50,[22],28.8 µM
same,LC50,[22],> 100 µM
same,TGI,[22]; read-out: Log TGI (converted),> 100 µM
same,GI50,[14],18.6 µM
same,LC50,[14],> 100 µM
same,TGI,[14],> 100 µM
same,GI50,[15],36.3 µM
same,CC50,[15],> 100 µM
same,TGI,[15],> 100 µM
same,GI50,[16],7.24 µM
same,LC50,[16],> 100 µM
same,TGI,[16],> 100 µM
same,GI50,[17],52.5 µM
same,LC50,[17],> 100 µM
same,TGI,[17],75.9 µM
same,GI50,[23],27.5 µM
same,CC50,[23]; [25],> 100 µM
same,TGI,[23]; read-out: Log TGI (converted),> 100 µM
same,GI50,[18],> 100 µM
same,CC50,[18],> 100 µM
same,TGI,[18],> 100 µM
same,GI50,[24],6.46 µM
same,CC50,[24]; [25],> 100 µM
same,TGI,[24]; read-out: Log TGI (converted),> 100 µM
same,GI50,[19],29.5 µM
same,LC50,[19],> 100 µM
same,TGI,[19],> 100 µM

# Reference: ChEMBL document CHEMBL1144562, “Synthesis of a new class of 2-anilino substituted nicotinyl arylsulfonylhydrazides as potential anticancer and antibacterial agents” (2007)
